Source: ChEMBL document CHEMBL3588840, “An Isoflavone from Leiophyllum buxifolium and Its Antiproliferative Effect” (J Nat Prod, 2015)
pIC50: −log10 of the molar value.

Legend:
[1] = Antiproliferative activity against mouse NIH/3T3 cells assessed as inhibition of cell proliferation incubated for 72 hrs by SRB assay; format: cell-based; conditions: NIH3T3, 72 h
In short: (§1)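 Seeded at 1 × 10^4 cells/well (MCF-7: EMEM + 10% FBS; MDA-MB-231: EMEM + 10% NuSerum; NIH3T3: DMEM + 5% NuSerum + 1% antibiotics). Exposed to 1.25–40 μM final (DMSO stock diluted in water) for 72 h at 37 °C, 5% CO2. Day-0 plate used. Fixed with TCA (10% final, 4 °C, 1 h), stained with 0.4% SRB, dye dissolved in 10 mM Tris. IC50 derived. Podophyllotoxin and 0.5% DMSO as controls.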

MCF7 = assay: Antiproliferative activity against human MCF7 cells assessed as inhibition of cell proliferation incubated for 72 hrs by SRB assay; format: functional, cell-based; conditions: MCF7, 72 h; in short: as §1
MDA-MB-231 = assay: Antiproliferative activity against human MDA-MB-231 cells assessed as inhibition of cell proliferation incubated for 72 hrs by SRB assay; format: functional, cell-based; conditions: MDA-MB-231, 72 h; in short: as §1
Artemia salina = assay: Cytotoxicity against Artemia salina assessed as induction of shrimp mortality incubated for 24 hrs; format: functional; conditions: for LC50: read-out: LD50 (the source's name)

| Compound | pIC50 [1] | pIC50 (MCF7) | pIC50 (MDA-MB-231) | Activity (Artemia salina) | LC50 (Artemia salina) [µM] |
| --- | --- | --- | --- | --- | --- |
| COc1c(C)c(O)c2c(=O)cc(-c3ccc(O)cc3)oc2c1C [SIDEROXYLIN] | < 4.40 | 4.83 | 4.43 | Dose-dependent effect | 80.1 |
| COc1cc([C@@H]2c3cc4c(cc3[C@H](O)[C@H]3COC(=O)[C@H]23)OCO4)cc(OC)c1OC [PODOFILOX] | 7.08 |  | 7.10 |  |  |
| COc1c(C)c(O)c2c(=O)c(-c3ccc(O)cc3)coc2c1C | < 4.40 | < 4.40 | 5.15 | Dose-dependent effect | 20.2 |
